Measured values of several laboratories.
Lines come from different studies, so protocols differ.
HCK: Tyrosine-protein kinase HCK (HCK, Homo sapiens, UniProt P08631)

N#CCCc1ccc2c(c1)-c1[nH]c3ccc([N+](=O)[O-])cc3c1CC(=O)N2 — remaining signal (HCK; cell-free assay; 0.5 µM): 63.8%
CCCS(=O)(=O)Nc1ccc(F)c(C(=O)c2c[nH]c3ncc(-c4ccc(Cl)cc4)cc23)c1F — inhibition (HCK; enzyme activity; inhibitor; 1 µM): < 10%
O=C1NC(=O)c2cc(Nc3ccc(F)cc3)c(Nc3ccc(F)cc3)cc21 — remaining signal (HCK; cell-free assay; 0.5 µM): 88.3%
CN(C)C1CCN(CC#Cc2nn(C3CCCC3)c3nc(NCc4ccccc4)ncc23)C1 (stereo not shown) — inhibition (HCK; enzyme activity; inhibitor; FRET; 10 µM): 19%
Cc1ccc(Nc2nccc(N(C)c3ccc4c(C)n(C)nc4c3)n2)cc1S(N)(=O)=O — inhibition (HCK; enzyme activity; inhibitor; 0.3 µM): 21%
COc1cc2ncnc(Nc3ccc(Oc4ccccc4)c(C)c3C)c2cc1OC — inhibition (HCK; enzyme activity; inhibitor; 1 µM): 53%
CC/C(=N\NC(=O)NCc1cccc(O)c1)c1ccc(O)c(C)c1O — inhibition (HCK; enzyme activity; inhibitor; 0.1 µM): 6.1%
O=C(Nc1ccc(Oc2ccc(F)cc2)cc1)N1CCc2ncccc2[C@H]1c1ccc(F)cc1 — remaining binding (HCK; cell-free assay; competition with immobilised ligand; 1 µM): 100%
COc1cc2ncnc(Nc3ccc(F)c(Cl)c3)c2cc1OCCCN1CCOCC1 — remaining signal (HCK; cell-free assay; 0.5 µM): 73.3%
O=C(Nc1cnn(-c2csc(C(=O)NC3COC3)c2)c1)Nc1c(F)cccc1Cl — remaining activity (HCK; enzyme activity; inhibitor; 5 µM): 91.3%
Cc1ccc(C(=O)NCc2ccsc2)cc1C#Cc1cn(C(C)C)c2ncnc(N)c12 — activity vs control (HCK; enzyme activity; inhibitor; 1 µM): 4%
Cc1c(NC(=O)c2cc(C(N)=O)nc3cc(F)ccc23)c(C(F)(F)F)nn1Cc1ccc(C(C)(C)C)cc1 — remaining binding (HCK; cell-free assay; competition with immobilised ligand; 1 µM): 92%
O=C1Nc2ccc(Cl)cc2C1=Cc1cc(Cl)c(O)c(Cl)c1 — remaining signal (HCK; cell-free assay; 0.5 µM): 83.2%
CC(=O)c1c(NS(C)(=O)=O)c2cc(-c3ccc(Cl)cc3)c(-c3ccc(Cl)cc3Cl)nc2n(C)c1=O — remaining binding (HCK; cell-free assay; competition with immobilised ligand; 1 µM): 100%
CNc1cccc2cc(C(=O)Nc3ccc(C(=O)O)cc3)c(=O)[nH]c12 — inhibition (HCK; enzyme activity; inhibitor; 10 µM): -12%
Cc1ccc(C(=O)Nc2ccc(CN3CCN(C)CC3)c(C(F)(F)F)c2)cc1C#Cc1cnc2cccnn12 — remaining activity (HCK; enzyme activity; 23.5 nM): 1.6%
Cc1cnc(NC2CCOCC2)nc1-n1cnc(C(=O)NC(CN)c2cc(F)cc(Cl)c2)c1 (stereo not shown) — remaining activity (HCK; enzyme activity; inhibitor; radiometric; 1 µM): 101%
C[C@H](c1ccnc(Nc2nc3ccc(-c4cc(N(C)C)ncn4)cc3[nH]2)c1)N1CCN(C(=O)CC(F)(F)F)CC1 — remaining binding (HCK; cell-free assay; competition with immobilised ligand; 0.1 µM): 91%
Cc1ccc(NC(=O)c2ccc(C)c(C(F)(F)F)c2)cc1C#Cc1nn(C2CCC(O)CC2)c2ncnc(N)c12 (stereo not shown) — remaining signal (HCK; cell-free assay; 10 µM): 0%
CNCc1ccccc1-c1csc([C@H](C)Nc2nc(C)nc3cc(OC)c(OC)cc23)c1 — remaining binding (HCK; cell-free assay; competition with immobilised ligand; 1 µM): 98%
CCN(CC)CCNC(=O)c1c(C)[nH]c(/C=C2\C(=O)Nc3ccc(F)cc32)c1C — inhibition (HCK; enzyme activity; inhibitor; 10 µM): 92%
CC(=O)N1CCC(c2ccc(C(=O)NC(=N)N)cc2C(F)(F)F)CC1 — remaining binding (HCK; cell-free assay; competition with immobilised ligand; 1 µM): 100%
CNC(=O)c1cc2c(Oc3ccc(NC(=O)C4(C(=O)Nc5ccc(F)cc5)CC4)cc3)ccnc2cc1OC — inhibition (Tyrosine-protein kinase HCK, phosphorylated (HCK, Homo sapiens, UniProt P08631); enzyme activity; inhibitor; radiometric; 1 µM): 88%
CN(C(=O)c1ccccc1)c1cc(N(C)c2ccc3c(c2)CCc2ccc(C(=O)NCCN4CCOCC4)cc2C3=O)ccc1F — remaining binding (HCK; cell-free assay; competition with immobilised ligand; 1 µM): 100%
Cc1sc(C(=O)NC2COC2)cc1-n1cc(NC(=O)Nc2c(F)cccc2Cl)cn1 — remaining activity (HCK; enzyme activity; inhibitor; 10 µM): 95%
